Assay results reported in ChEMBL document CHEMBL5653612, “Catalytic site remodelling of the DOT1L methyltransferase by selective inhibitors” (Nat Commun, 2012).
Activity calls are given as the source filed them. The rule behind the calls is not given here.

What was measured:
[1] = target: T1, Histone-lysine N-methyltransferase, H3 lysine-79 specific (Homo sapiens, UniProt Q8TEK3); test: Binding affinity to recombinant N-terminal DOT1L (1 to 420 residues) (unknown origin) expressed in Escherichia coli (DE3) assessed as dissociation constant by SPR analysis
T1 sequence (Q8TEK3 whole entry, the tested form may be a part): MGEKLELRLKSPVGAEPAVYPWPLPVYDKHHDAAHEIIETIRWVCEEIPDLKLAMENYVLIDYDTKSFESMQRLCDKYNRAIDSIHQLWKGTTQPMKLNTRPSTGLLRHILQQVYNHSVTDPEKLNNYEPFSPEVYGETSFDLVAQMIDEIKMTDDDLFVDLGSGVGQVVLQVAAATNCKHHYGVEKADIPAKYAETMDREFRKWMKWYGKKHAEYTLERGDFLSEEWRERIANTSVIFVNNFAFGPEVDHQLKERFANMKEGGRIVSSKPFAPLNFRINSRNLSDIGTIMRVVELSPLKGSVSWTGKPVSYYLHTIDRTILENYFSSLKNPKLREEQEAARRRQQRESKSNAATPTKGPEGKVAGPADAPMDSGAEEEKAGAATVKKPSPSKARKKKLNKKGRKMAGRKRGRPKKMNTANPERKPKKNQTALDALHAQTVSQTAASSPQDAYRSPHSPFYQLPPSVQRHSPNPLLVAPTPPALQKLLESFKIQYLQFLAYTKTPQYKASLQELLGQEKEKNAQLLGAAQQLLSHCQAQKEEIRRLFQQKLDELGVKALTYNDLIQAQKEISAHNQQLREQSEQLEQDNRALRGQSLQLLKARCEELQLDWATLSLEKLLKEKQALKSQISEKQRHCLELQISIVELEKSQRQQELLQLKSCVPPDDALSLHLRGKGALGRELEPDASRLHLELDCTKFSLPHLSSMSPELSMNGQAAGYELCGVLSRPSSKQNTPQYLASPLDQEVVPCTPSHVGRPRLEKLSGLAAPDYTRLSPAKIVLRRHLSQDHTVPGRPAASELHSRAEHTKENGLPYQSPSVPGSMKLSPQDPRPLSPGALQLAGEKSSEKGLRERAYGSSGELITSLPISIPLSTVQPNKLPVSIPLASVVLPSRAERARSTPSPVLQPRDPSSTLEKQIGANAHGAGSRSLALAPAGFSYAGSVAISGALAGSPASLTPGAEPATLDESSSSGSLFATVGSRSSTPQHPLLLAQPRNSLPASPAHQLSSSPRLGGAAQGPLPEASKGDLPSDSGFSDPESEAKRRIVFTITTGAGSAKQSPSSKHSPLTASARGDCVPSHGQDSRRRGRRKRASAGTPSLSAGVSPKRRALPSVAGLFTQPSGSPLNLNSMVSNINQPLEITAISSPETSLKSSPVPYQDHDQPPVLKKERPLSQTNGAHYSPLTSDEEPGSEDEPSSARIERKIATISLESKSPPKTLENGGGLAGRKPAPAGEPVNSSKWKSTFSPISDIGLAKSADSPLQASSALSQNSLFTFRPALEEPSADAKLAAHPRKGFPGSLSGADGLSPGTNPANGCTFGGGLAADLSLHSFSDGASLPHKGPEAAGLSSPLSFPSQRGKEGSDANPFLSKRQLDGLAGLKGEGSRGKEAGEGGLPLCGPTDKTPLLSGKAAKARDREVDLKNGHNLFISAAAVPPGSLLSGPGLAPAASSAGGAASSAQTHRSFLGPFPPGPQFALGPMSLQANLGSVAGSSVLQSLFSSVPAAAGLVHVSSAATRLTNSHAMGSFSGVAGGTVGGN

[2] = test system: MV4-11; test: Downregulation of H3K79me2 in human MV4-11 cells habouring MLL/AF4 fusion protein measured upto 48 hrs by immuno blot analysis; format: functional, cell-based
[3] = target: T1, Histone-lysine N-methyltransferase, H3 lysine-79 specific; test: Binding affinity to recombinant N-terminal DOT1L (1 to 420 residues) (unknown origin) expressed in Escherichia coli (DE3) assessed as dissociation constant by surface plasmon resonance assay
[4] = target: T1, Histone-lysine N-methyltransferase, H3 lysine-79 specific; test: Inhibition of recombinant N-terminal DOT1L (1 to 420 residues) (unknown origin) expressed in Escherichia coli (DE3) using [3H]-SAM as substrate preincubated for 30 mins followed by substrate addition and measured after 2 hrs by Topcount reader analysis; conditions: read-out: IC50
[5] = target: 5-hydroxytryptamine receptor 2B (Homo sapiens) (UniProt P41595); test: Inhibition of human 5HT2B receptor at 1 uM relative to control
Sequence of 5-hydroxytryptamine receptor 2B (Homo sapiens) (P41595 whole entry): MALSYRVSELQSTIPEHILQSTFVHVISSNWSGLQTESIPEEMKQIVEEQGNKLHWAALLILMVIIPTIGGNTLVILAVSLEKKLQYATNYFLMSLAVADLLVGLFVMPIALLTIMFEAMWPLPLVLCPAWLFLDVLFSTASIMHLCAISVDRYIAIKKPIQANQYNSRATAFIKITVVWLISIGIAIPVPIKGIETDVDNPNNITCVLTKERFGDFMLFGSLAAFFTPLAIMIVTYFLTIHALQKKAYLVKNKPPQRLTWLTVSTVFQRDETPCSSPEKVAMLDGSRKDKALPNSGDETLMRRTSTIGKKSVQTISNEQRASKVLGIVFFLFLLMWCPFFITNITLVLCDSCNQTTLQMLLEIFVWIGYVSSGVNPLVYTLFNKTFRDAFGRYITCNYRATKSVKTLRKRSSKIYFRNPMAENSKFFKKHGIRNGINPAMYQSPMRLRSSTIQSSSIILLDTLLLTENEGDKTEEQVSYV

[6] = species on record: Homo sapiens; test: Inhibition of human nicotinic acetylcholine alpha at 1 uM relative to control
[7] = test system: MOLM-13; test: Inhibition of Meis1 level in human MOLM-13 cells at 1 uM measured after 7 days by SYBR green staining based PCR analysis; format: functional, cell-based; conditions: time 7.0 day
Outline: (§1)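 RNA was extracted with Qiazol and reverse-transcribed. SYBR green qPCR used gene-specific primer pairs for HOXA9 and Meis1.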

[8] = test system: MOLM-13; test: Inhibition of HOXA9 level in human MOLM-13 cells at 1 uM measured after 7 days by SYBR green staining based PCR analysis; format: functional, cell-based; conditions: time 7.0 day; outline: as §1
[9] = cells; conditions: Homo sapiens, A-431
[10] = target: Histone-lysine N-methyltransferase SUV39H2 (Homo sapiens) (UniProt Q9H5I1); test: Inhibition of SUV39H2 (unknown origin) using H3 1-25 peptide in presence of SAM
Outline: (§2)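 Radiometric methyltransferase panel in which 3H-SAM, at or below each enzyme's Km, methylates biotinylated peptide substrates. They were quenched with 7.5 M guanidine-HCl, diluted, captured on streptavidin flash plates for 1 h, and counted by scintillation.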

[11] = target: Histone-lysine N-methyltransferase SETDB1 (Homo sapiens) (UniProt Q15047); test: Inhibition of SETDB1 (unknown origin) using H3 1-25 peptide in presence of SAM; outline: as §2
[12] = target: Alpha-1B adrenergic receptor (Rattus norvegicus) (UniProt P15823); test: Inhibition of rat Adrenergic alpha 1B receptor at 1 uM relative to control
[13] = target: Histone-lysine N-methyltransferase 2A (Homo sapiens) (UniProt Q03164); test: Inhibition of MLL (unknown origin) using H3 1-25 peptide in presence of SAM; outline: as §2
[14] = target: hERG (KCNH2) (Homo sapiens, UniProt Q12809); test: Inhibition of human ERG at 1 uM relative to control; format: toxicity
[15] = target: Protein arginine N-methyltransferase 5 (Homo sapiens, UniProt O14744); test: Inhibition of PRMT5 (unknown origin) using H4 1-24 peptide in presence of SAM; outline: as §2
[16] = test system: Cord blood cell; test: Cytotoxicity against human Cord blood cell habouring MIL-AF9 fusion protein assessed as reduction in cell viability at 1 to 5 uM incubated for 14 days by resazurin dye based […] assay; format: functional; conditions: dose 1-5 µM, time 14.0 day
Outline: (§3)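 Transformed human cord blood cells were cultured with DMSO or inhibitor at 1 and 5 μM for 14 days. Resazurin (0.1 mg ml−1) was added for 4 h and resorufin fluorescence was read. Data are from at least two independent experiments, each with three repeats, shown as s.e. of the mean.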

[17] = target: Alpha-1A adrenergic receptor (Rattus norvegicus) (UniProt P43140); test: Inhibition of rat Adrenergic alpha 1A receptor at 1 uM relative to control
[18] = Apparent permeability across basolateral to apical side in human Caco-2 cells at 10 uM incubated for 90 mins at pH 7.4 by LC/MS analysis; format: ADME, cell-based; conditions: Caco-2, pH 7.4
[19] = species on record: Rattus norvegicus; test: Inhibition of rat Calcium 2 channel L, dihydropyridine site at 1 uM relative to control
[20] = target: Histamine H1 receptor (Homo sapiens) (UniProt P35367); test: Inhibition of human histamine H1 receptor at 1 uM relative to control
[21] = species on record: Rattus norvegicus; test: Inhibition of rat central GABAA receptor at 1 uM by muscimol radioligand binding assay relative to control
[22] = target: Muscarinic acetylcholine receptor M3 (Homo sapiens) (UniProt P20309); test: Inhibition of human muscarinic acetylcholine M3 receptor at 1 uM relative to control
[23] = target: Cannabinoid receptor 1 (Homo sapiens) (UniProt P21554); test: Inhibition of human CB1R at 1 uM relative to control
[24] = cells; conditions: Homo sapiens, MCF-10A
[25] = species on record: Rattus norvegicus; test: Inhibition of rat central GABAA receptor at 1 uM by flunitrazepam radioligand binding assay relative to control
[26] = target: Protein arginine N-methyltransferase 3 (Homo sapiens) (UniProt O60678); test: Inhibition of PRMT3 (unknown origin) using H3 1-24 peptide in presence of SAM; outline: as §2
Sequence of Protein arginine N-methyltransferase 3 (Homo sapiens) (O60678 2-531 limits assumed): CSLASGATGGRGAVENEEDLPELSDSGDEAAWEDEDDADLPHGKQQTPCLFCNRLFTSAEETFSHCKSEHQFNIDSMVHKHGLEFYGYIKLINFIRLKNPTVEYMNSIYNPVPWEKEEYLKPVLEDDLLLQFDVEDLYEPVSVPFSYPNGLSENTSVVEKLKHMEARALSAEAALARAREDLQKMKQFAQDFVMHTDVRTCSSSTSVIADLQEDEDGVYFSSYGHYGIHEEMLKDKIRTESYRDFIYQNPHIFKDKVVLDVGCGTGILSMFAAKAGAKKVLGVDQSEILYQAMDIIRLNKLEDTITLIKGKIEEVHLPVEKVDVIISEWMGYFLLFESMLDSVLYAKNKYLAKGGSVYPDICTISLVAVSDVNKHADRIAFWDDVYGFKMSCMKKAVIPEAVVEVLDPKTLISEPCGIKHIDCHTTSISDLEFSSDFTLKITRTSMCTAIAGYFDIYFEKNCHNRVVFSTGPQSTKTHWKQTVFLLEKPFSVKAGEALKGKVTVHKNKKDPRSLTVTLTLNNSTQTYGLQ

[27] = Apparent permeability across apical to basolateral side in human Caco-2 cells at 10 uM incubated for 90 mins at pH 7.4 by LC/MS analysis; format: ADME, cell-based; conditions: Caco-2, pH 7.4
[28] = species on record: Homo sapiens; test: Inhibition of PRC2 (unknown origin) using H3 21-44 peptide in presence of SAM; outline: as §2
[29] = target: Histone-lysine N-methyltransferase SETD7 (Homo sapiens) (UniProt Q8WTS6); test: Inhibition of SETD7 (unknown origin) using H3 1-25 peptide in presence of SAM; outline: as §2
[30] = test system: Cord blood cell; test: Cytotoxicity against human Cord blood cell habouring TLS-ERG fusion protein assessed as reduction in cell viability at 1 to 5 uM incubated for 14 days by resazurin dye based […] assay; format: functional; conditions: dose 1-5 µM, time 14.0 day; outline: as §3
[31] = species on record: Rattus norvegicus; test: Inhibition of rat central imidazoline receptor 2 at 1 uM relative to control
[32] = target: Beta-2 adrenergic receptor (Homo sapiens) (UniProt P07550); test: Inhibition of human Adrenergic beta 2 receptor at 1 uM relative to control
Sequence of Beta-2 adrenergic receptor (Homo sapiens) (P07550 whole entry, looked up): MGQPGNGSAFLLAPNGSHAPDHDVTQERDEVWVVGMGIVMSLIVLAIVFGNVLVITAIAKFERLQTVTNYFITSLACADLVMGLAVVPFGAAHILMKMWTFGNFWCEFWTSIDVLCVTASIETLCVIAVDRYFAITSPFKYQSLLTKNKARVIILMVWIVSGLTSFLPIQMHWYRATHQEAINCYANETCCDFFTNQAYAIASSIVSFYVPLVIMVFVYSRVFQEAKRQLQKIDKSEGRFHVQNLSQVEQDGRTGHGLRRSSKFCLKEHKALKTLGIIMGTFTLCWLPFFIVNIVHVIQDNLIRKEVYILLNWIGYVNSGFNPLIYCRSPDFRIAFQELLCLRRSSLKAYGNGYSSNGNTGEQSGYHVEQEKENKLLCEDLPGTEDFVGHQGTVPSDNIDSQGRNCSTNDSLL

[33] = target: Adenosine receptor A1 (Homo sapiens) (UniProt P30542); test: Inhibition of human Adenosine A1 receptor at 1 uM relative to control
[34] = target: D(1A) dopamine receptor (Homo sapiens) (UniProt P21728); test: Inhibition of human dopamine D1 receptor at 1 uM relative to control
[35] = target: Histone-lysine N-methyltransferase EHMT2 (Homo sapiens) (UniProt Q96KQ7); test: Inhibition of G9a (unknown origin) using H3 1-25 peptide in presence of SAM; outline: as §2
Sequence of Histone-lysine N-methyltransferase EHMT2 (Homo sapiens) (Q96KQ7 whole entry): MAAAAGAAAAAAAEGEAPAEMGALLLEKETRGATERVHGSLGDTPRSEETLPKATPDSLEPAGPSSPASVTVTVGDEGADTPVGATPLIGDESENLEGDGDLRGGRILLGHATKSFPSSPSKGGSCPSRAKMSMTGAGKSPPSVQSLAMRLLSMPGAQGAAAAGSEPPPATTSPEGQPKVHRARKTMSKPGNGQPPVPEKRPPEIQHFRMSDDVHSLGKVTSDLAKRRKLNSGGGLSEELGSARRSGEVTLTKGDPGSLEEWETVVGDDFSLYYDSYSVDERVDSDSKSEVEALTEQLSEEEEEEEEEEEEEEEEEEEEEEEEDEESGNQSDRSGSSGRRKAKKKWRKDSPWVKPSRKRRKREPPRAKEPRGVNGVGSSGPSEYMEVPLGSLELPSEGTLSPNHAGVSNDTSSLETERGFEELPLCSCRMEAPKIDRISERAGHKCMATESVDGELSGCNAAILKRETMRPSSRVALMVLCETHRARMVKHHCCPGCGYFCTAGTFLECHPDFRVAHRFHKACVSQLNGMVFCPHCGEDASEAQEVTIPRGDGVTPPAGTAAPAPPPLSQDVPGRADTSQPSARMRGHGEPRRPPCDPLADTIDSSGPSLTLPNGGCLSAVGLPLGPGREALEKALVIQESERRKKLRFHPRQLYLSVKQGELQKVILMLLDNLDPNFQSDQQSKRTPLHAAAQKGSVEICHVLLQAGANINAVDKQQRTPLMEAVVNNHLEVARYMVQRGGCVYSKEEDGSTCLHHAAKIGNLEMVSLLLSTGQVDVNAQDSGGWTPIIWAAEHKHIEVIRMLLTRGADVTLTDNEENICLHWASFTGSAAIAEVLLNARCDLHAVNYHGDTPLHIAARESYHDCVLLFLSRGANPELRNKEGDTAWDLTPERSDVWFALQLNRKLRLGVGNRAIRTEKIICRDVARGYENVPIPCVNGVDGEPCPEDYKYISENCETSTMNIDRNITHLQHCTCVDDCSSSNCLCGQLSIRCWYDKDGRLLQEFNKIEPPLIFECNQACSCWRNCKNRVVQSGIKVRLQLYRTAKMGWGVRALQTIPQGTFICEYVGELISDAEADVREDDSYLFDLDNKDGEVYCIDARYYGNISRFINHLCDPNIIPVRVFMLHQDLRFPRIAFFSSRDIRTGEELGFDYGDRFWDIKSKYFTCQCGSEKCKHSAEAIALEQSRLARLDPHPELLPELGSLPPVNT

[36] = target: Mu-type opioid receptor (Homo sapiens) (UniProt P35372); test: Inhibition of human MOP receptor at 1 uM relative to control
[37] = target: Histone-lysine N-methyltransferase KMT5C (Homo sapiens) (UniProt Q86Y97); test: Inhibition of SUV420H2 (unknown origin) using H4 K20Me1 peptide in presence of SAM; outline: as §2
[38] = target: N-lysine methyltransferase KMT5A (Homo sapiens) (UniProt Q9NQR1); test: Inhibition of SETD8 (unknown origin) using […] in presence of SAM; outline: as §2
Sequence of N-lysine methyltransferase KMT5A (Homo sapiens) (Q9NQR1 whole entry): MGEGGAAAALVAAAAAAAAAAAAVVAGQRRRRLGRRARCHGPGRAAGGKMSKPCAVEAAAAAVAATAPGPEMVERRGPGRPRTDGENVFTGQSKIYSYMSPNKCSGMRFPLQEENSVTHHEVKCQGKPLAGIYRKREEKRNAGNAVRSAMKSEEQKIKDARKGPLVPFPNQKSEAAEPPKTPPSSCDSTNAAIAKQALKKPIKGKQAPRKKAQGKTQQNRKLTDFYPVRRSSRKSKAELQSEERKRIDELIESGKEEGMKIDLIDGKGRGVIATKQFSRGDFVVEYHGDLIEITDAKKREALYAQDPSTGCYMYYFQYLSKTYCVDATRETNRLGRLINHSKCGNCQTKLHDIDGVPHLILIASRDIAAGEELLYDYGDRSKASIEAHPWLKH

[39] = target: Alpha-2A adrenergic receptor (Homo sapiens) (UniProt P08913); test: Inhibition of human Adrenergic alpha 2A receptor at 1 uM relative to control
[40] = target: Adenosine receptor A2a (Homo sapiens) (UniProt P29274); test: Inhibition of human Adenosine 2A receptor at 1 uM relative to control
[41] = target: Histone-lysine N-methyltransferase EHMT1 (Homo sapiens) (UniProt Q9H9B1); test: Inhibition of EHMT1 (unknown origin) using H3 1-25 peptide in presence of SAM; outline: as §2
[42] = target: Beta-1 adrenergic receptor (Homo sapiens) (UniProt P08588); test: Inhibition of human Adrenergic beta1 receptor at 1 uM relative to control
Sequence of Beta-1 adrenergic receptor (Homo sapiens) (P08588 whole entry, looked up): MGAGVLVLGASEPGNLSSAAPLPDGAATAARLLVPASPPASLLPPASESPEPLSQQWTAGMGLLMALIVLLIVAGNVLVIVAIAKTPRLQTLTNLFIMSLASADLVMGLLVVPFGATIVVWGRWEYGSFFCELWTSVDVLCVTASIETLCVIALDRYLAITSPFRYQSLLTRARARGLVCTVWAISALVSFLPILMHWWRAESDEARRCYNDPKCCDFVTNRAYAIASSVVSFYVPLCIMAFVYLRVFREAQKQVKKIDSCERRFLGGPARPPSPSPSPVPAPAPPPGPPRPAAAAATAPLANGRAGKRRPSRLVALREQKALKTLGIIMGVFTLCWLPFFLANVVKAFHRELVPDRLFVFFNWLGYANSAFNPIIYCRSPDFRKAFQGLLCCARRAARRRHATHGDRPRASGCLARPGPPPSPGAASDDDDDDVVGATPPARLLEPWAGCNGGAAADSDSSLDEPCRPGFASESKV

[43] = test system: MOLM-13; test: Downregulation of H3K79me2 in human MOLM-13 cells at 1 uM by immuno blot analysis; format: functional, cell-based; conditions: time 3-7 day, TDE = time-dependent effect
Outline: (§4)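 Exponentially growing Molm13 cells were plated at 2 × 10^5 per well in 2 ml and exposed to 1 μM compound or DMSO for the indicated times. Extracted histones (3 μg) were run on 10% Bis-Tris gels and transferred to nitrocellulose. Blots were probed with primary antibody (1:1000 in 5% milk/TBS-T), then anti-rabbit secondary, with chemiluminescent detection.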

[44] = target: DNA (cytosine-5)-methyltransferase 1 (Homo sapiens) (UniProt P26358); test: Inhibition of DNMT1 (unknown origin) using ds-DNA peptide in presence of SAM; outline: as §2
[45] = target: Glutamate NMDA receptor (Rattus norvegicus) (UniProt P35439+Q00959+Q00960+Q00961+Q62645+Q8VHN2+Q9R1M7); test: Inhibition of rat NMDA glutamate receptor at 1 uM relative to control; format: protein-complex assay
[46] = test system: MOLM-13; test: Downregulation of H3K79me2 in human MOLM-13 cells measured for 3 to 7 days by immuno blot analysis; format: functional, cell-based; conditions: dose 1.0 µM, time 3-7 day; outline: as §4
[47] = target: Sigma non-opioid intracellular receptor 1 (Homo sapiens) (UniProt Q99720); test: Inhibition of human sigma 1 receptor at 1 uM relative to control
[48] = target: D(2) dopamine receptor (Homo sapiens) (UniProt P14416); test: Inhibition of human dopamine D2s receptor at 1 uM relative to control
[49] = species on record: Homo sapiens; test: Inhibition of human nicotinic acetylcholine at 1 uM relative to control
[50] = target: Sodium-dependent noradrenaline transporter (Homo sapiens) (UniProt P23975); test: Inhibition of human norepinephrine transporter at 1 uM relative to control
[51] = target: Muscarinic acetylcholine receptor M2 (Homo sapiens) (UniProt P08172); test: Inhibition of human muscarinic acetylcholine M2 receptor at 1 uM relative to control
[52] = target: Histone-lysine N-methyltransferase KMT5B (Homo sapiens) (UniProt Q4FZB7); test: Inhibition of […] (unknown origin) using H4 K20Me1 peptide in presence of SAM; outline: as §2
[53] = target: Prostaglandin E2 receptor EP4 subtype (Homo sapiens) (UniProt P35408); test: Inhibition of human EP4 receptor at 1 uM relative to control

CC(C)(C)c1ccc(NC(=O)NCCCNC[C@H]2O[C@@H](n3cc(Br)c4c(N)ncnc43)[C@H](O)[C@@H]2O)cc1
Kd [1]: 3.35 nM
Activity [2]: Active
Kd [3]: 3.35 nM
IC50 [4]: 3.6 nM

CC(C)N(CCCNC(=O)Nc1ccc(C(C)(C)C)cc1)C[C@H]1O[C@@H](n2cc(Br)c3c(N)ncnc32)[C@H](O)[C@@H]1O
inhibition [5]: 8%
inhibition [6]: -1%
inhibition [7]: Active
inhibition [8]: Active
IC50 [9]: 2.65 nM
Kd [1]: 0.0561 nM
inhibition [10]: inactive
inhibition [11]: inactive
inhibition [12]: 17%
inhibition [13]: inactive
Activity [2]: Active
inhibition at 1 µM [14]: -15%
inhibition [15]: inactive
Activity [16]: Active
inhibition [17]: 22%
Papp B→A at 1.5 h, 10 µM [18]: 10.6 ×10⁻⁶ cm/s
inhibition [19]: 2%
inhibition [20]: -1%
inhibition [21]: 19%
inhibition [22]: 19%
inhibition [23]: 5%
IC50 [24]: 8.8 nM
inhibition [25]: 8%
inhibition [26]: inactive
Kd [3]: 0.06 nM
Papp A→B at 1.5 h, 10 µM [27]: 5.7 ×10⁻⁶ cm/s
inhibition [28]: inactive
inhibition [29]: inactive
Activity [30]: inactive
inhibition [31]: 10%
inhibition [32]: -1%
inhibition [33]: -4%
inhibition [34]: 7%
inhibition [35]: inactive
inhibition [36]: -3%
inhibition [37]: inactive
inhibition [38]: inactive
inhibition [39]: 7%
inhibition [40]: 0%
inhibition [41]: inactive
inhibition [42]: -1%
Activity [43]: Tde
inhibition [44]: inactive
inhibition [45]: 0%
Activity [46]: Dose-Dependent Effect
inhibition [47]: -10%
inhibition [48]: -3%
inhibition [49]: 13%
inhibition [50]: 13%
inhibition [51]: 7%
inhibition [52]: inactive
inhibition [53]: -5%

Cc1ccc(NC(=O)NCCCN(C[C@H]2O[C@@H](n3cnc4c(N)ncnc43)[C@H](O)[C@@H]2O)C(C)C)cc1
Kd [1]: 26.9 nM
Activity [2]: Active
Kd [3]: 26.9 nM
IC50 [4]: 40.3 nM

CC(C)N(CCCNC(=O)Nc1ccc(C(C)(C)C)cc1)C[C@H]1O[C@@H](n2cnc3c(N)ncnc32)[C@H](O)[C@@H]1O
Activity [2]: Active
